Drawing on ChEMBL document CHEMBL1134344, “Crystal structure of human cyclin-dependent kinase 2 in complex with the adenine-derived inhibitor H717” (J Med Chem, 2001), this text covers IC50 for 4 compounds.

pIC50: −log10 of the molar value.

The target in assay [1] is Cyclin-dependent kinase 1/cyclin B (Homo sapiens, UniProt P06493). The assay is described as follows: Inhibition of human cyclic dependent kinase 1 (CDK1)/cyclin B. The assay is classed as protein-complex assay.
For assay [2], the system named is DU-145. Kind of assay: Inhibition of DU-145 human prostate tumor cell proliferation. The class given is functional, cell-based. In outline:
(§1)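 Tumor cells harvested with trypsin-EDTA, trypan-blue-excluding cells counted, plated and left overnight at 37 °C; drug diluted in culture medium and added for 72 h (three days). Medium then removed, plates frozen at -80 °C ≥30 min, thawed, and CyQUANT-GR in lysis buffer added for 3-5 min at room temperature.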

Assay [3] has as its system HT-29. Kind of assay: Inhibition of HT-29 human colon tumor cell proliferation. The assay is classed as functional, cell-based. In outline:
as §1

The subject of assay [4] is DMS-114. Kind of assay: Inhibition of DMS114 human lung tumor cell proliferation. The class given is functional, cell-based. A digest of the protocol:
as §1

The subject of assay [5] is MDA-MB-231. Kind of assay: Inhibition of MDA-MB-231 human breast tumor cell proliferation. The class given is functional, cell-based. A digest of the protocol: as §1
Assay [6] addresses Cyclin-dependent kinase 2/cyclin E (Homo sapiens, UniProt P24941). The assay is described as follows: Inhibition of cyclic dependent kinase 2 (CDK2)/cyclin E. The assay is classed as protein-complex assay.
Assay [7] relates to A549. Kind of assay: Inhibition of A549 human lung tumor cell proliferation. The class given is functional, cell-based. A digest of the protocol: as §1
Assay [8] relates to HCT-15. Kind of assay: Inhibition of HCT-15 human colon tumor cell proliferation. The class given is functional, cell-based. A digest of the protocol:
as §1

The subject of assay [9] is MCF7. The assay is described as follows: Inhibition of MCF-7 human breast tumor cell proliferation. The class given is functional, cell-based. A digest of the protocol: as §1
Assay [10] concerns the target Cyclin-dependent kinase 4/cyclin D1 (Homo sapiens, UniProt P11802). The assay is described as follows: Inhibition of cyclic dependent kinase 4 (CDK4)/cyclin D1. The assay is classed as protein-complex assay. In outline: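 Human CDK4 and cyclin D1 coexpressed in Sf9 cells (baculovirus, MOI 0.1 each, 72 h); 0.1 ng enzyme from clarified lysate. Substrate GST-Rb (0.5 µg) on glutathione-Sepharose beads. ATP 10 µM plus [γ33P]ATP; 30 min at 30 °C. Filtration, TNEN washes, scintillation counting; IC50 from increasing drug concentrations.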

The test system of assay [11] is PC-3. Kind of assay: Inhibition of PC-3 human prostate tumor cell proliferation. The class given is functional, cell-based. A digest of the protocol: as §1

Chain of Cyclin-dependent kinase 4/cyclin D1 (P11802 whole entry): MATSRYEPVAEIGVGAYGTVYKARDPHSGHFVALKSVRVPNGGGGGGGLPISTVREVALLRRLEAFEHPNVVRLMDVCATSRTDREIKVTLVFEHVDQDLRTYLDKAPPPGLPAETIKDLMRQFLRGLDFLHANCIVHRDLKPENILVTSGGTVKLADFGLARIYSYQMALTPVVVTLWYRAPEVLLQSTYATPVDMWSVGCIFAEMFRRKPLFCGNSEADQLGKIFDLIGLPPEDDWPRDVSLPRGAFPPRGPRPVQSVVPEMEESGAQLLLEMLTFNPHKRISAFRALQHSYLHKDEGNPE
Chain of Cyclin-dependent kinase 4/cyclin D1 (P24385 whole entry, further chain): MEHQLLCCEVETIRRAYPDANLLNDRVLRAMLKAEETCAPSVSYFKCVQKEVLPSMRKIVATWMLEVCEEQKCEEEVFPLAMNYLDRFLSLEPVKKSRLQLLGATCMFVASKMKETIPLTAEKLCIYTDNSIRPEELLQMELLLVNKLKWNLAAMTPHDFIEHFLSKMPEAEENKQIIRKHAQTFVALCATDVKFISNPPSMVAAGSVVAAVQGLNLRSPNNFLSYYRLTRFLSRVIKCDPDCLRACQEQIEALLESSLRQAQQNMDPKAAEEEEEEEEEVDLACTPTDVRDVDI

As for `N[C@H]1CC[C@H](Nc2nc(NCc3ccccc3)c3ncn(C4CCCC4)c3n2)CC1`, the pIC50 (as a rule, −log10 of the IC50, conventionally taken in molar units) in [1] is 7.28.
Regarding `C[C@H](Nc1nc(N[C@H]2CC[C@H](N)CC2)nc2c1ncn2C1CCCC1)c1ccccc1`, the pIC50 was 5.25 in assay [2]; 5.24 in assay [3]; 5.18 in assay [4]; 5.28 in assay [5]; 6.14 in [6]; 5.21 in [7]. The pIC50 in assay [8] is 5.07; in assay [9], 5.48; in assay [10], 5.06; in assay [1], 5.70; in [11], 5.41.
With `N[C@H]1CC[C@H](Nc2nc(NCC3CC3)c3ncn(C4CCCC4)c3n2)CC1`, the pIC50 in assay [2] is 5.89; in assay [3] it was 5.70; in [4], 5.85; in assay [5], 5.77; in assay [6] it was 7.62; in [7] it was 5.80. The pIC50 in [8] was 5.48; in assay [9], 5.89; in assay [10], 6.11; in [1] it was 7.15; in assay [11], 6.22.
For `N[C@H]1CC[C@H](Nc2nc(NCc3cccc(I)c3)c3ncn(C4CCCC4)c3n2)CC1`, the pIC50 was 5.80 in assay [2]; 5.92 in assay [3]; 6.00 in assay [4]; 6.00 in assay [5]; 7.30 in assay [6]; 6.00 in assay [7]. In addition, the pIC50 in assay [8] was 5.68; in [9], 6.22; in assay [10], 5.70; in assay [1], 6.65; in assay [11] it was 5.85.
